# From ChEMBL document CHEMBL3351891, “Synthesis and structure-activity relationships of lapacho analogues. 2. Modification of the basic naphtho[2,3-b]furan-4,9-dione, redox activation, and suppression of human keratinocyte hyperproliferation by 8-hydroxynaphtho[2,3-b]thiophene-4,9-diones” (J Med Chem, 2014)
# Columns and labels:
# HaCaT [1] = assay: Antihyperproliferative activity against human HaCaT cells assessed as inhibition of cell growth after 48 hrs by phase contrast microscopy; assay type: functional, cell-based
# In short: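 Immortalized human HaCaT keratinocytes incubated with compound for 48 h; growth determined by counting dispersed cells under phase contrast microscopy. Inhibition = (1 − test/control) × 100, test N = 3 vs control N = 6−8, Student's t test; IC50 by nonlinear regression.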
# HaCaT [2] = assay: Antihyperproliferative activity against human HaCaT cells assessed as LDH release at 2 umol/L after 4 hrs; assay type: functional
# In short: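 HaCaT keratinocytes exposed to test compound (2 μM) for 4 h at 37 °C; extracellular LDH in supernatant measured by UV method with pyruvate and NADH, reported as mU/mL. Vehicle control 0.2% DMSO in medium; Brij 35 with ultrasound as positive control; N = 3.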
# [3] = Induction of superoxide generation measured per U of enzyme in presence of NQO-1; assay type: physicochemical
# In short: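 Human recombinant NQO-1 with NADPH and compound ([…]); superoxide followed spectrophotometrically as SOD-inhibitable cytochrome c reduction, with catalase and DTPA added. Rate as μmol/L/min per U enzyme; mean ± SD, N ≥ 3.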
# HaCaT [4] = assay: Induction of superoxide generation in human HaCaT cells assessed as mean fluorescence intensity at 5 umol/L for 18 hrs chronic treatment in presence of dicoumarol NQO-1 inhibitor (reference value: 407.6 +/- 68.7 no unit); assay type: functional
# HaCaT [5] = assay: Induction of superoxide generation in human HaCaT cells assessed as apoptotic cells at 5 umol/L for 18 hrs chronic treatment in presence of dicoumarol NQO-1 inhibitor (reference value: 4.3 +/- 2.6%); assay type: functional
# [6] = Induction of superoxide generation measured per 2 mU of enzyme in presence of cytochrome P450 oxidoreductase; assay type: physicochemical
# In short: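 Human recombinant NADPH–cytochrome P450 oxidoreductase with compound ([…]); spectrophotometric SOD-inhibitable reduction of succinoylated cytochrome c, with catalase and DTPA present. Rate given as μmol/L/min per 2 mU enzyme; mean ± SD, N ≥ 3.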
# HaCaT [7] = assay: Induction of superoxide generation in human HaCaT cells assessed as apoptotic cells at 5 umol/L for 18 hrs chronic treatment (reference value: 3 +/- 1%); assay type: functional
# HaCaT [8] = assay: Induction of superoxide generation in human HaCaT cells assessed as mean fluorescence intensity at 5 umol/L for 18 hrs chronic treatment (reference value: 367.5 +/- 80.1 no unit); assay type: functional
# HaCaT [9] = assay: Induction of superoxide generation in human HaCaT cells assessed as mean fluorescence intensity at 50 umol/L for 30 mins acute treatment (reference value: 7.1 +/- 5.2 no unit); assay type: functional
SMILES,IC50 (HaCaT [1]),further results
CCc1noc(-c2cc3c(s2)C(=O)c2c(OC)cccc2C3=O)n1,3.52 µM,–
COc1c2cc(C(=O)c3cccnc3)sc2c(OC)c2c(OC)cccc12,> 30 µM,–
CCC(=O)c1cc2c(s1)C(=O)c1c(OC)cccc1C2=O,3.5 µM,–
O=C1c2c(O)cccc2Cc2cccc(O)c21 [ANTHRALIN],–,Activity (HaCaT [2]): 239 mU/ml
COc1cccc2c1C(=O)c1sccc1C2=O,13.5 µM,–
O=C1c2ccccc2C(=O)c2ocnc21,0.9 µM,–
CCN(CC)C(=O)c1cc2c(s1)C(=O)c1c(O)cccc1C2=O,0.36 µM,Activity (HaCaT [2]): 330 mU/ml
CC(=O)c1cc2c(s1)C(=O)c1c(Cl)cccc1C2=O,1.28 µM,–
CCOC(=O)c1cc2c(OC)c3cccc(OC)c3c(OC)c2s1,> 30 µM,–
COc1ccc(Cc2ccc3c(c2O)C(=O)c2sccc2C3=O)cc1,23.2 µM,–
O=C1c2ccsc2C(=O)c2c1ccc(CO)c2O,1.2 µM,Activity (HaCaT [2]): 214 mU/ml
CC1(C)CCC2=C(O1)c1ccccc1C(=O)C2=O [LAPACHONE],–,Activity (HaCaT [2]): 268 mU/ml
CC(=O)c1cc2c(s1)C(=O)c1c(O)ccc(O)c1C2=O,0.5 µM,–
O=C(O)c1ccc(Cc2ccc3c(c2O)C(=O)c2sccc2C3=O)cc1,> 30 µM,–
O=C(Cc1ccc2c(c1O)C(=O)c1sccc1C2=O)OCc1ccccc1,> 30 µM,–
O=C1c2ccsc2C(=O)c2c(Cl)cccc21,3.77 µM,–
CCc1ccc2c(c1O)C(=O)c1sccc1C2=O,11.4 µM,–
CC(=O)c1nc2c(n1C)C(=O)c1ccccc1C2=O,> 30 µM,–
CCOC(=O)Cc1ccc2c(c1O)C(=O)c1sccc1C2=O,2.1 µM,–
O=C(O)Cc1ccc2c(c1O)C(=O)c1sccc1C2=O,21.5 µM,–
O=C1c2ccccc2C(=O)c2[se]ccc21,6.12 µM,–
COc1c2ccsc2c(OC)c2c(OC)cccc12,> 30 µM,–
CC(=O)c1nc2c([nH]1)C(=O)c1ccccc1C2=O,> 30 µM,–
O=C(c1cccs1)c1cc2c(s1)C(=O)c1c(O)cccc1C2=O,0.29 µM,Activity (HaCaT [2]): 158 mU/ml
COc1ccc(C(=O)c2cc3c(s2)C(=O)c2c(O)cccc2C3=O)c(O)c1,7.07 µM,–

SMILES,IC50 (HaCaT [1]),further results
Nc1cccc2c1C(=O)c1sccc1C2=O,> 30 µM,–
O=C1c2sccc2Cc2cccc(O)c21,2.5 µM,–
COc1cccc2c1C(=O)c1sc(C(C)=O)cc1C2=O,3.5 µM,–
O=C1c2ccccc2C(=O)c2[nH]ccc21,> 30 µM,–
CC(=O)Nc1cccc2c1C(=O)c1sccc1C2=O,2.76 µM,–
O=C1c2cc(-c3nc(CCc4ccccc4)no3)sc2C(=O)c2c(O)cccc21,0.48 µM,–
CCc1noc(-c2cc3c(OC)c4cccc(OC)c4c(OC)c3s2)n1,> 30 µM,–
O=C(O)c1cc2c(s1)C(=O)c1c(O)cccc1C2=O,> 30 µM,–
CCc1noc(-c2cc3c(s2)C(=O)c2c(O)cccc2C3=O)n1,0.19 µM,Activity [3]: 0.7 µmol/L/min; Flu intensity (HaCaT [4]): 747; Activity (HaCaT [5]): 20.3%; Activity [6]: 1 µmol/L/min; Activity (HaCaT [7]): 77.6%; Flu intensity (HaCaT [8]): 802.2; Activity (HaCaT [2]): 150 mU/ml; Flu intensity (HaCaT [9]): 20.9
O=C(OCCc1ccccc1)c1cc2c(s1)C(=O)c1c(O)cccc1C2=O,> 30 µM,–
O=C1c2ccsc2C(=O)c2c(O)cccc21,2.75 µM,Activity [3]: 0.3 µmol/L/min; Flu intensity (HaCaT [4]): 717.7; Activity (HaCaT [5]): 6.1%; Activity [6]: 1.8 µmol/L/min; Activity (HaCaT [7]): 4.9%; Flu intensity (HaCaT [8]): 610.6; Flu intensity (HaCaT [9]): 23.8
O=C(O)c1ccccc1Cc1ccc2c(c1O)C(=O)c1sccc1C2=O,25.7 µM,–
Cc1ccc(Cc2ccc3c(c2O)C(=O)c2sccc2C3=O)cc1,13.8 µM,–
O=C1c2ccsc2C(=O)c2c1ccc(Cc1ccc(C(F)(F)F)cc1)c2O,16.7 µM,–
CCOC(=O)c1cc2c(s1)C(=O)c1c(OC)cccc1C2=O,2.87 µM,–
O=C1c2ccccc2C(=O)c2[nH]cnc21,> 30 µM,–
CCCOC(=O)Cc1ccc2c(c1O)C(=O)c1sccc1C2=O,4.5 µM,–
CC(=O)c1cc2c(s1)C(=O)c1c(ccc(CO)c1O)C2=O,0.7 µM,Activity (HaCaT [2]): 284 mU/ml
COC(=O)Cc1ccc2c(c1O)C(=O)c1sccc1C2=O,2.8 µM,–
Cn1cnc2c1C(=O)c1ccccc1C2=O,> 30 µM,–
COc1ccc(C(=O)c2cc3c(s2)C(=O)c2c(O)cccc2C3=O)cc1,4.72 µM,–
CCCCc1ccc2c(c1O)C(=O)c1sccc1C2=O,> 30 µM,–
O=C1c2ccsc2C(=O)c2c1ccc(Cc1ccco1)c2O,8.5 µM,Activity (HaCaT [2]): 127 mU/ml
CCC(=O)c1cc2c(OC)c3cccc(OC)c3c(OC)c2s1,> 30 µM,–
N#Cc1ccc(Cc2ccc3c(c2O)C(=O)c2sccc2C3=O)cc1,14.2 µM,–

SMILES,IC50 (HaCaT [1]),further results
CCOC(=O)c1cc2c(s1)C(=O)c1c(O)cccc1C2=O,0.76 µM,Activity (HaCaT [2]): 233 mU/ml
O=C(c1ccccc1)c1cc2c(s1)C(=O)c1c(O)cccc1C2=O,0.8 µM,Activity (HaCaT [2]): 419 mU/ml
O=C(CCc1ccccc1)c1cc2c(s1)C(=O)c1c(O)cccc1C2=O,> 30 µM,–
O=C(c1cccnc1)c1cc2c(s1)C(=O)c1c(O)cccc1C2=O,0.3 µM,Activity (HaCaT [2]): 154 mU/ml
COc1ccc(COC(=O)c2cc3c(s2)C(=O)c2c(O)cccc2C3=O)cc1,11.9 µM,–
O=C1c2ccsc2C(=O)c2c(O)ccc(O)c21,2.7 µM,–
COC(=O)c1ccccc1Cc1ccc2c(c1O)C(=O)c1sccc1C2=O,19.1 µM,–
Cc1ccc2c(c1O)C(=O)c1sccc1C2=O,5.3 µM,–
CC(C)C(=O)c1cc2c(s1)C(=O)c1c(O)cccc1C2=O,0.45 µM,–
O=C1c2ccccc2C(=O)c2scnc21,1.2 µM,–
CC(=O)c1cc2c(s1)C(=O)c1ccccc1C2=O,0.44 µM,–
O=C1c2ccsc2C(=O)c2c1ccc(Cc1ccccc1)c2O,10.1 µM,Activity (HaCaT [2]): 107 mU/ml
O=C1c2ccccc2C(=O)c2sccc21 [THIOPHENONAPHTHOQUINONE],4.8 µM,–
O=C(c1ccc(Cl)cc1)c1cc2c(s1)C(=O)c1c(O)cccc1C2=O,5.64 µM,–
CC(=O)c1cc2c(s1)C(=O)c1c(O)cccc1C2=O,0.4 µM,Activity [3]: 0.6 µmol/L/min; Flu intensity (HaCaT [4]): 813; Activity (HaCaT [5]): 7.3%; Activity [6]: 1.1 µmol/L/min; Activity (HaCaT [7]): 23%; Flu intensity (HaCaT [8]): 921.4; Flu intensity (HaCaT [9]): 23.7
COc1cccc2c1C(=O)c1sc(C(=O)c3cccnc3)cc1C2=O,5.7 µM,–
CC(C)OC(=O)c1cc2c(s1)C(=O)c1c(O)cccc1C2=O,0.92 µM,–
COC(=O)c1ccc(Cc2ccc3c(c2O)C(=O)c2sccc2C3=O)cc1,> 30 µM,–
O=C(COc1ccccc1)c1cc2c(s1)C(=O)c1c(O)cccc1C2=O,11.2 µM,–
COc1ccc(Cc2ccc3c(c2O)C(=O)c2sccc2C3=O)cc1OC,> 30 µM,–
CCC(=O)c1cc2c(s1)C(=O)c1c(O)cccc1C2=O,0.38 µM,Activity (HaCaT [2]): 244 mU/ml
CC1=CC(=O)c2ccccc2C1=O [MENADIONE],–,Activity [3]: 1 µmol/L/min; Flu intensity (HaCaT [4]): 457.2; Activity (HaCaT [5]): 3.1%; Activity [6]: 2.1 µmol/L/min; Activity (HaCaT [7]): 4.8%; Flu intensity (HaCaT [8]): 431.9; Flu intensity (HaCaT [9]): 44
O=Cc1cc2c(s1)C(=O)c1c(O)cccc1C2=O,1 µM,–
O=C(Cc1ccccc1)c1cc2c(s1)C(=O)c1c(O)cccc1C2=O,4.42 µM,–
